Measurements of several laboratories.
Each line is one published result; the experiments were not run side by side.
Target: Activin receptor type-2A (ACVR2A, Homo sapiens, UniProt P27037)

O=C1NC(c2ccccn2)Sc2ccccc21 (stereo not shown)
remaining binding (cell-free assay; competition with immobilised ligand; 1 µM): 100%

Cc1cnn2ncc(-c3ccnc(N(C)C)n3)c2c1
remaining binding (binding; 1 µM): 74%

O=C(NCCCN1CCOCC1)c1ccc(Nc2nccc(-c3cc4ccccc4s3)n2)cc1
remaining binding (binding; competition with immobilised ligand; 1 µM): 58%

C[C@H](c1ccnc(Nc2nc3ccc(-c4cc(N(C)C)ncn4)cc3[nH]2)c1)N1CCN(C(=O)CC(F)(F)F)CC1
remaining binding (cell-free assay; competition with immobilised ligand; 0.1 µM): 100%

O=C(Nc1c[nH]nc1C(=O)NC1CCNCC1)c1cc(F)cc(F)c1
remaining binding (binding; competition with immobilised ligand; 1 µM): 100%

C[C@@H](c1ccc(-n2cnc3c(N)ncnc32)cc1)N1CCc2nn(C)c(Cc3ccccc3)c2C1=O
remaining binding (binding; competition with immobilised ligand; 0.1 µM): 92%

N[C@H]1CCN(c2nccc(-c3cnn4ncccc34)n2)C1
remaining binding (binding; 1 µM): 100%

O=C(NCCCC1CCCCC1)c1ccc(CNC(=O)c2cnn(-c3ccccc3)c2C(F)(F)F)cc1
remaining binding (cell-free assay; competition with immobilised ligand; 0.1 µM): 83%

O=C(c1ccc(Nc2nccc(-c3cc4ccccc4s3)n2)cc1)N1CCC(N2CCCC2)CC1
remaining binding (binding; competition with immobilised ligand; 1 µM): 90%

CCOC(=O)c1cc2cc(-c3cc(C(=O)NCc4ccc(C(=O)O)cc4)nn3C)ccc2[nH]1
remaining binding (cell-free assay; competition with immobilised ligand; 0.1 µM): 59%

O=C(c1ccc(Nc2ncc(Cl)c(-c3cc4ccccc4s3)n2)cc1)N1CCC(N2CCCC2)CC1
remaining binding (binding; competition with immobilised ligand; 1 µM): 64%

COc1cnc(Nc2cccc(S(N)(=O)=O)c2)nc1N1CCN(c2ccccc2)C(=O)C1
remaining binding (binding; competition with immobilised ligand; 1 µM): 100%

CN(CCCC(F)(F)F)c1nccc(-c2cnn3ncccc23)n1
remaining binding (binding; 1 µM): 100%

COc1ccc2c(O[C@@H]3C[C@H]4C(=O)N[C@]5(C(=O)O)CC5/C=C\CCCCC[C@H](NC(=O)OC5CCCC5)C(=O)N4C3)cc(-c3csc(NC(=O)C(C)C)n3)nc2c1C (stereo partly shown)
remaining binding (cell-free assay; competition with immobilised ligand; 1 µM): 72%

C[C@@H]1CCN(c2nccc(-c3cnn4ncccc34)n2)C1
remaining binding (binding; 1 µM): 100%

CC(=O)Nc1c(C(C)=O)c(=O)n(C)c2nc(-c3ccc(Cl)cc3Cl)c(-c3ccc(Cl)cc3)cc12
remaining binding (cell-free assay; competition with immobilised ligand; 1 µM): 100%

CN(C)c1nccc(-c2cnn3ncccc23)n1
remaining binding (binding; 1 µM): 90%

CNC(=O)[C@@H]1CC[C@@H](n2c(-c3ccc4cnccc4c3)nc3ccc(C(=O)NCc4cccc(C(N)=O)c4)cc32)C1
remaining binding (binding; competition with immobilised ligand; 1 µM): 100%

c1cnn2ncc(-c3ccnc(N4CCC45COC5)n3)c2c1
remaining binding (binding; 1 µM): 99%

Nc1ncc2c(n1)-c1c([nH]c3ccc(C#CC4CC4)cc13)CCCC2
remaining binding (binding; competition with immobilised ligand; 1 µM): 91%

CN(c1nccc(-c2cnn3ncccc23)n1)C1CC1
remaining binding (binding; 1 µM): 100%

O=C(Nc1cccnn1)N1CCC(=Cc2cccc(Oc3ccc(C(F)(F)F)cn3)c2)CC1
remaining binding (cell-free assay; competition with immobilised ligand; 1 µM): 100%
